Laboratory results reported in ChEMBL document CHEMBL2021768, “Syntheses of [12]aneN₃-oligopeptide conjugates as effective DNA condensation agents” (Bioorg Med Chem, 2012).
The source made the active and inactive calls. No cut-off for these calls is given here. Residues, ends and D or L forms follow the SMILES beside them.

Columns and labels:
Nucleic Acid [1] = assay: Induction of Escherichia coli pUC18 DNA condensation assessed as retardation of DNA migration at 500 uM after 1 hr by agarose gel electrophoresis; type: nucleic-acid assay
Outline: (§1)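 Supercoiled pUC18 plasmid treated with conjugate in Tris–HCl (50 mM, pH 7.4), then incubated 1 h at 37 °C. Agarose gel electrophoresis compared with a DNA-alone lane. Retardation was judged by loss of supercoiled DNA migration.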

Nucleic Acid [2] = assay: Reversible Escherichia coli pUC18 condensation assessed as DNA migration at 150 uM after 1 hr by agarose gel electrophoresis in presence of 200 mM NaCl; type: nucleic-acid assay
Nucleic Acid [3] = assay: Induction of Escherichia coli pUC18 condensation assessed as retardation of DNA migration at 150 uM after 1 hr by agarose gel electrophoresis in presence of 50 to 400 mM NaCl; type: nucleic-acid assay
[4] = Cytotoxicity against human HepG2 cells assessed as cell viability at 250 uM after 24 hrs by MTT assay; type: cell-based; settings: read-out: Activity
Outline: (§2)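 MTT assay. HepG2 grown in DMEM with 15% FBS, T98G in MEM with 10% FBS, 37 °C, 5% CO2. Cells seeded at 5 × 10⁵ per well and cultured 24 h, then exposed to compound for 24 h. MTT (5 mg/mL stock) added for 4 h, formazan dissolved in DMSO, absorbance read at 490 nm. Viability taken relative to controls from four parallel tests.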

Nucleic Acid [5] = assay: Induction of Escherichia coli pUC18 condensation assessed as retardation of DNA migration at 200 uM after 1 hr by agarose gel electrophoresis; type: nucleic-acid assay; outline: as §1
[6] = Cytotoxicity against human T98G cells assessed as cell viability at 250 uM after 24 hrs by MTT assay; type: cell-based; settings: read-out: Activity; outline: as §2
Nucleic Acid [7] = assay: Induction of Escherichia coli pUC18 condensation assessed as diameters of DNA nanoparticles at 150 uM after 1 hr by atomic force microscopy; type: nucleic-acid assay
Outline: (§3)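 pUC18 diluted to 9 μg/mL in Tris (5 mM, pH 7.4) with 1 mM MgCl2 plus conjugate, equilibrated 1 h at 37 °C. Sample spotted for 5 min on mica pretreated with 10 mM NiCl2, then rinsed and dried under argon. Imaged in air at room temperature by tapping-mode AFM with Si tips at 1–3 Hz.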

Nucleic Acid [8] = assay: Binding affinity to calf thymus DNA assessed as fluorescence quenching after 1 min by ethidium bromide displacement assay; type: nucleic-acid assay; settings: Bos taurus
Outline: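 Calf thymus DNA (100 μM) pretreated with ethidium bromide (10 μM), then conjugate added. Tris buffer (50 mM, pH 7.4), room temperature. Incubated 1 min before reading fluorescence, excitation 537 nm. Apparent binding constant (K_app) derived from the quenching curve.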

Nucleic Acid [9] = assay: Induction of Escherichia coli pUC18 condensation assessed as hydrodynamic diameters of DNA nanoparticles at 50 to 250 uM after 5 mins by dynamic laser light scattering analysis; type: nucleic-acid assay
Outline: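 pUC18 DNA at 9 μg/mL in Tris buffer (50 mM, pH 7.4) with conjugate, left 5 min at room temperature. Dynamic light scattering at 90° and 25 °C. Ten runs per solution, averaged and reported as mean ± S.D.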

Nucleic Acid [10] = assay: Induction of Escherichia coli pUC18 condensation assessed as retardation of DNA migration at 250 uM after 1 hr by agarose gel electrophoresis; type: nucleic-acid assay; outline: as §1
Nucleic Acid [11] = assay: Reversible Escherichia coli pUC18 condensation assessed as DNA migration at 250 uM after 1 hr by agarose gel electrophoresis in presence of 200 mM NaCl; type: nucleic-acid assay
Nucleic Acid [12] = assay: Induction of Escherichia coli pUC18 condensation assessed as diameters of DNA nanoparticles at 250 uM after 1 hr by atomic force microscopy; type: nucleic-acid assay; outline: as §3
Nucleic Acid [13] = assay: Induction of Escherichia coli pUC18 condensation assessed as retardation of DNA migration at 220 uM after 1 hr by agarose gel electrophoresis in presence of 50 to 400 mM NaCl; type: nucleic-acid assay

| Activity (Nucleic Acid [1]) | Kapp (Nucleic Acid [8]) | Activity (Nucleic Acid [9]) | SMILES | viability at 24 h, 250 µM [4] | viability at 24 h, 250 µM [6] | other results |
| --- | --- | --- | --- | --- | --- | --- |
| inactive | – | – | COC(=O)[C@H](CO)NC(=O)[C@H](CC(C)C)NC(=O)[C@H](C)NC(=O)[C@H](CC(C)C)NC(=O)[C@H](C)NC(=O)[C@H](CC(C)C)NC(=O)CN1CCCNCCCNCCC1 (HELM PEPTIDE1{[O=C(CN1CCCNCCCNCCC1)[*:2]].L.A.L.A.L.S.[CO[*:1]]}$$$$V2.0) | – | – | – |
| inactive | – | – | COC(=O)[C@H](Cc1ccc(O)cc1)NC(=O)[C@H](CC(C)C)NC(=O)[C@H](C)NC(=O)[C@H](CC(C)C)NC(=O)[C@H](C)NC(=O)[C@H](CC(C)C)NC(=O)CN1CCCNCCCNCCC1 (HELM PEPTIDE1{[O=C(CN1CCCNCCCNCCC1)[*:2]].L.A.L.A.L.Y.[CO[*:1]]}$$$$V2.0) | – | – | – |
| – | 1.4 ×10⁵ /M | 208 nm | COC(=O)[C@H](Cc1ccccc1)NC(=O)[C@H](CC(C)C)NC(=O)[C@H](C)NC(=O)[C@H](CC(C)C)NC(=O)[C@H](C)NC(=O)[C@H](CC(C)C)NC(=O)CN1CCCNCCCNCCC1 (HELM PEPTIDE1{[O=C(CN1CCCNCCCNCCC1)[*:2]].L.A.L.A.L.F.[CO[*:1]]}$$$$V2.0) | 83% | 78% | Activity (Nucleic Acid [3]): inactive; Activity (Nucleic Acid [10]): Active; Activity (Nucleic Acid [11]): Active; Activity (Nucleic Acid [12]): 20 nm |
| – | 1.2 ×10⁵ /M | 196 nm | COC(=O)[C@H](Cc1c[nH]c2ccccc12)NC(=O)[C@H](CC(C)C)NC(=O)[C@H](C)NC(=O)[C@H](CC(C)C)NC(=O)[C@H](C)NC(=O)[C@H](CC(C)C)NC(=O)CN1CCCNCCCNCCC1 (HELM PEPTIDE1{[O=C(CN1CCCNCCCNCCC1)[*:2]].L.A.L.A.L.W.[CO[*:1]]}$$$$V2.0) | 85% | 80% | Activity (Nucleic Acid [13]): inactive; Activity (Nucleic Acid [10]): Active; Activity (Nucleic Acid [11]): Active; Activity (Nucleic Acid [12]): 36 nm |

Continued, compound first:

| SMILES | Activity (Nucleic Acid [1]) | Kapp (Nucleic Acid [8]) | Activity (Nucleic Acid [9]) | viability at 24 h, 250 µM [4] | viability at 24 h, 250 µM [6] | other results |
| --- | --- | --- | --- | --- | --- | --- |
| COC(=O)CNC(=O)[C@H](CC(C)C)NC(=O)[C@H](C)NC(=O)[C@H](CC(C)C)NC(=O)[C@H](C)NC(=O)[C@H](CC(C)C)NC(=O)CN1CCCNCCCNCCC1 (HELM PEPTIDE1{[O=C(CN1CCCNCCCNCCC1)[*:2]].L.A.L.A.L.G.[CO[*:1]]}$$$$V2.0) | inactive | – | – | – | – | – |
| COC(=O)[C@H](CC(C)C)NC(=O)[C@H](CC(C)C)NC(=O)[C@H](C)NC(=O)[C@H](CC(C)C)NC(=O)[C@H](C)NC(=O)[C@H](CC(C)C)NC(=O)CN1CCCNCCCNCCC1 (HELM PEPTIDE1{[O=C(CN1CCCNCCCNCCC1)[*:2]].L.A.L.A.L.L.[CO[*:1]]}$$$$V2.0) | – | 1.9 ×10⁵ /M | 174 nm | 97% | 96% | Activity (Nucleic Acid [2]): Active; Activity (Nucleic Acid [3]): inactive; Activity (Nucleic Acid [5]): Active; Activity (Nucleic Acid [7]): 30 nm |
| COC(=O)[C@@H](NC(=O)[C@H](CC(C)C)NC(=O)[C@H](C)NC(=O)[C@H](CC(C)C)NC(=O)[C@H](C)NC(=O)[C@H](CC(C)C)NC(=O)CN1CCCNCCCNCCC1)C(C)C (HELM PEPTIDE1{[O=C(CN1CCCNCCCNCCC1)[*:2]].L.A.L.A.L.V.[CO[*:1]]}$$$$V2.0) | inactive | – | – | – | – | – |
| COC(=O)[C@H](C)NC(=O)[C@H](CC(C)C)NC(=O)[C@H](C)NC(=O)[C@H](CC(C)C)NC(=O)[C@H](C)NC(=O)[C@H](CC(C)C)NC(=O)CN1CCCNCCCNCCC1 (HELM PEPTIDE1{[O=C(CN1CCCNCCCNCCC1)[*:2]].L.A.L.A.L.A.[CO[*:1]]}$$$$V2.0) | inactive | – | – | – | – | – |
